Screening results: PubChem BioAssay, Johns Hopkins Ion Channel Center
An excerpt weighted towards active compounds, which were near 3.5% of everything screened.
MrgX1 agonist – human MrgX1 receptor agonism, primary screen; 310,000 compounds, 0.44% hits; B-score at 10 µM; MrgX1-HEK293 cells, Fluo-4 calcium fluorescence, agonist mode; stronger effect = higher value; Q96LB2; AID 588627;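 active = calcium response B-score plate-corrected fluorescence ratio at least 3 library SD, with starting fluorescence B-score inside 5 SD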
Target sequence (Q96LB2 whole entry, looked up): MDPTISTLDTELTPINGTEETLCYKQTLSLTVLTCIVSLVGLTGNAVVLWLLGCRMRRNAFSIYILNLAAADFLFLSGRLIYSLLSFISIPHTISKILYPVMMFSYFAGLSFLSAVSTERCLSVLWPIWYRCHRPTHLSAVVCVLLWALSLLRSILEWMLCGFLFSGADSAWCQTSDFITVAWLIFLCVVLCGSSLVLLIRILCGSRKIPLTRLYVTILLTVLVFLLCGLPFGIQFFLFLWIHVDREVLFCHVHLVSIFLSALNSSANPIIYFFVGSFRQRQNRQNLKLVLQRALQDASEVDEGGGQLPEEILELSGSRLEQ
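Assay system: MrgX1-expressing HEK293 cells / Amount: fifteen thousand cells per well / Doses: test compound in the initial addition of three / Timing: cells plated overnight, dye loaded 0.5 h 37 °C, 0.5 h room temperature / Technique: kinetic calcium dye fluorescence, Fluo-4 NW / Control set: positive and negative controls per plate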
MrgX1 antagonist – antagonists of human MrgX1 receptor; MRGX1-HEK293 calcium flux, Fluo-4, BAM8-22 antagonism; stronger effect = lower value; B-score at 10 µM; 310,000 compounds, 1.3% hits; AID 588676;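 active = calcium-response B-score plate-corrected more than 3 library SD below zero, starting fluorescence within 5 deviations, no agonist response on first addition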;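 note: peak minus trough fluorescence over baseline after final BAM8-22 challenge near maximal dose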
RGS4 act – RGS4 potentiation or activation | 310,000 compounds, 0.92% hits | B-score at 10 µM | HEK293 M3R/inducible RGS4, carbachol calcium flux Fluo4; stronger effect = lower value | AID 463111;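 active = B-score of the integrated calcium signal more than 4 SD below the library mean, with starting fluorescence not abnormally high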;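 note: negative B-score means reduced calcium response which marks RGS4 activation or potentiation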
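Reagent: ECmax carbachol challenge; Test system: M3R-expressing HEK293 line, RGS4 induced by doxycycline; Schedule: overnight RGS4 induction, 30 min dye load 37 °C, 20 min compound RT; Detection: calcium dye Fluo4 fluorescence; Read-out: Agonist-evoked peak-minus-minimum fluorescence over baseline, integrated ratio, B score.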
RGS4 inh – human RGS4 inhibition; P49798; HEK293 M3R/RGS4 inducible, Fluo-4 calcium flux; stronger effect = higher value; triggered by carbachol at its EC20; B-score at 10 µM; 310,000 compounds, 0.45% hits; AID 463165;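 active = B-score, a plate-corrected calcium signal, over three deviations above library mean, with baseline fluorescence within five deviations of library mean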;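 note: RGS4 expression induced by doxycycline in cells with stable M3 receptor; B-score is computed from the integrated fluorescence ratio over baseline after carbachol; higher B-score means a larger calcium signal and so more RGS4 inhibition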
Target sequence (P49798 whole entry, looked up): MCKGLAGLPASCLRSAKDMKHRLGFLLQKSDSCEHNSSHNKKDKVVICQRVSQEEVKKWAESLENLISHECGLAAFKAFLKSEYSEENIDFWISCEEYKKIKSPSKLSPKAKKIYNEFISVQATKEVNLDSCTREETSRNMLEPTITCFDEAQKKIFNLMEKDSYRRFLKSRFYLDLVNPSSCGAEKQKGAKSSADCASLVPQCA
MrgX1 PAM – human MrgX1 positive allosteric modulation, primary screen; B-score at 10 µM; MrgX1-HEK293, Fluo-4 calcium flux, FDSS; stronger effect = higher value; Q96LB2; 310,000 compounds, 0.63% hits; AID 588675;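 active = plate-corrected calcium response at least 3 library SD above typical, normal starting fluorescence, not activating the receptor alone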;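 note: compound read alongside a low EC10 to EC30 dose of BAM8-22 agonist; peak minus trough fluorescence over baseline measured at the second addition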
MrgX1 allo conf – confirmation of human MrgX1 receptor positive allosteric modulators | shares compounds with MrgX1 PAM | MrgX1-HEK293, Fluo-4 calcium fluorescence, FDSS | activation (ratio percentage), % at 10 µM | 1,200 compounds, 13% hits;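 active = ratio at least 3 SD above the weak peptide control, stable starting fluorescence, no direct agonism earlier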;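 note: compound followed by low BAM8-22 agonist challenge near EC20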
HEK293 Ca flux – counter-screen for MrgX1 antagonists: effect in parental HEK293 cells; AID 624111; shares compounds with MrgX1 antagonist; Fluo-4 calcium fluorescence, FDSS; fluorescence ratio F(max-min)/F0 at 10 µM; 4,000 compounds, 2% hits;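 active = duplicate-averaged calcium fluorescence ratio at least three times the standard deviation of buffer wells, a nonspecific response in parental cells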
HEK293 Ca counter – MrgX1 allosteric activator counter-screen hit in parental HEK293 cells; parental HEK293 calcium flux, Fluo-4 fluorescence ratio; stronger effect = higher value; shares compounds with MrgX1 antagonist; fluorescence ratio F(max-min)/F0 at 10 µM; 4,000 compounds, 0.4% hits;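 active = calcium fluorescence ratio, averaged over duplicates, at least 3 SD of the buffer-well ratio, meaning a nonspecific response in receptor-free cells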;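 note: untransfected parental HEK293 lacking MrgX1 used as counterscreen for MrgX1 allosteric activators; fluorescence change taken during the second addition on a kinetic imager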
HEK293 Ca cntr2 – MrgX1 activator counter-screen hit in parental HEK293 cells | shares compounds with MrgX1 antagonist | Fluo-4 calcium fluorescence (FDSS); stronger effect = higher value | fluorescence ratio F(max-min)/F0 at 10 µM | 4,000 compounds, 8.7% hits | AID 624115;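 active = calcium fluorescence ratio at least three times the spread of buffer wells, meaning a non-specific response in parental cells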
Each line names hits and unclear results; the compound was inactive in the other large screens (follow-up assays come after a bar, where shown).

CSC1=NSC2=NC(=O)/C(=C\c3ccc(OC(=O)c4ccco4)cc3)C(=N)N12	MrgX1 PAM 41.1 | MrgX1 allo conf inactive | HEK293 Ca flux inactive | HEK293 Ca counter inactive | HEK293 Ca cntr2 inactive
CC(Cc1ccccc1)Nc1ncnc2c1ncn2C1OC(CO)C(O)C1O (configuration not stated)	MrgX1 PAM 7.6 | MrgX1 allo conf inactive | HEK293 Ca flux inactive | HEK293 Ca counter inactive | HEK293 Ca cntr2 inactive
O=C(CN1CCCCC1)Nc1cccc(Cl)c1	none
O=C(Nc1ccc(S(=O)(=O)N2CCOCC2)cc1)C1CC1	MrgX1 PAM 15 | MrgX1 allo conf inactive | HEK293 Ca flux inactive | HEK293 Ca counter inactive | HEK293 Ca cntr2 inactive
C=CCc1ccccc1Oc1cc(F)nc(N)n1	MrgX1 PAM 15 | MrgX1 allo conf 9.9% | HEK293 Ca flux inactive | HEK293 Ca counter inactive | HEK293 Ca cntr2 inactive
CC(C)N(C(C)C)S(=O)(=O)c1ccc(Cl)nc1	MrgX1 PAM 7.7 | MrgX1 allo conf inactive | HEK293 Ca flux inactive | HEK293 Ca counter inactive | HEK293 Ca cntr2 inactive
COC(=O)c1sc2nc(N3CCCCC3)c3c(c2c1N)CCCC3	MrgX1 PAM 6.9 | MrgX1 allo conf inactive | HEK293 Ca flux inactive | HEK293 Ca counter inactive | HEK293 Ca cntr2 inactive
Cc1ccc(C)c(S(=O)(=O)N2CCCC2CNC(=O)C(=O)NCC2CCCO2)c1 (configuration not stated)	none
CC1CC(CC(C)C(=O)Nc2nncs2)C(=O)O1 (configuration not stated)	none
O=C1N=c2ccccc2=C1c1sc(NS(=O)(=O)c2ccccc2)nc1O	MrgX1 PAM 20.9 | MrgX1 allo conf inactive | HEK293 Ca flux inactive | HEK293 Ca counter inactive | HEK293 Ca cntr2 inactive
COc1ccc(NC(C)(C)c2nnnn2-c2c(C)cccc2C)cc1	MrgX1 PAM 6.56 | MrgX1 allo conf inactive | HEK293 Ca flux inactive | HEK293 Ca counter inactive | HEK293 Ca cntr2 inactive
CC1=CSC2=NC(=O)/C(=C/c3cccc(OC(=O)c4ccco4)c3)C(=N)N12	MrgX1 PAM 29.1 | MrgX1 allo conf 11.6% | HEK293 Ca flux inactive | HEK293 Ca counter inactive | HEK293 Ca cntr2 inactive
O=C(OCCN1C(=O)c2ccccc2C1=O)c1cc(S(=O)(=O)N2CCOCC2)ccc1F	MrgX1 PAM 6.8 | MrgX1 allo conf inactive | HEK293 Ca flux inactive | HEK293 Ca counter inactive | HEK293 Ca cntr2 inactive
NCCCC[C@H](N)c1nnc([C@H](CCC(=O)O)NC(=O)C2CCNCC2)o1	none
CN1/C(=C/C2CC(=O)NC2=O)C(C)(C)c2ccccc21 (configuration not stated)	MrgX1 PAM 7 (no result: RGS4 act, RGS4 inh) | MrgX1 allo conf inactive | HEK293 Ca flux inactive | HEK293 Ca counter inactive | HEK293 Ca cntr2 inactive
CC(=O)Nc1ccc(S(=O)(=O)NCC2CCC(C(=O)NC(C)c3ccc4c(c3)OCCO4)CC2)cc1 (configuration not stated)	none
CC1CCc2c(sc(Nc3nc4c(F)cccc4s3)c2C(N)=O)C1 (configuration not stated)	none
CC(/C=N/n1c(-c2ccc(C)cc2)n[nH]c1=S)=C\c1ccco1	none
CCC1(C)Cc2ccccc2-c2nc(NCCO)n(-c3ccccc3)c(=O)c21 (configuration not stated)	MrgX1 PAM 7.7 | MrgX1 allo conf inactive | HEK293 Ca flux inactive | HEK293 Ca counter inactive | HEK293 Ca cntr2 inactive
O=C(COC(=O)CCCSc1nc2ccccc2[nH]1)Nc1ccc(Cl)cc1	none
N#CC(C(=O)NC1CC1)c1nc2ccccc2nc1N1CCN(C/C=C/c2ccccc2)CC1 (configuration not stated)	MrgX1 PAM 9.3 | MrgX1 allo conf inactive | HEK293 Ca flux inactive | HEK293 Ca counter inactive | HEK293 Ca cntr2 inactive
CCc1cc2ccc(OC)cc2nc1SCC(=O)N1CCN(C(=O)c2ccco2)CC1	MrgX1 PAM 6.58 | MrgX1 allo conf inactive | HEK293 Ca flux inactive | HEK293 Ca counter inactive | HEK293 Ca cntr2 inactive
COc1ccc(S(=O)(=O)N2CCOC2CNC(=O)C(=O)NCCCN2CCOCC2)cc1OC (configuration not stated)	none
Cc1ccc(NC(=O)c2nc[nH]c2C(=O)N2CCC(C)CC2)cc1	MrgX1 PAM 9.1 | MrgX1 allo conf inactive | HEK293 Ca flux inactive | HEK293 Ca counter inactive | HEK293 Ca cntr2 inactive
O=C(Nn1c(-c2ccccc2)nc2ccccc2c1=O)C1CCC1	none
NC(=O)COC(=O)c1cccc(S(=O)(=O)N2CCCCC2)c1	MrgX1 PAM 11 | MrgX1 allo conf inactive | HEK293 Ca flux inactive | HEK293 Ca counter inactive | HEK293 Ca cntr2 inactive
CC(=O)NS(=O)(=O)c1ccc(NC(=O)CC(C)c2ccccc2)cc1 (configuration not stated)	none
C1CCCN(CCCCN2CCCCCC2)CC1	none
CCOC(=O)CC1C(=O)NCCN1S(=O)(=O)c1ccc(F)cc1 (configuration not stated)	none
Cc1cc2nc(CO)[nH]c2cc1C	none
CCN(c1ccccc1)S(=O)(=O)c1ccc(Cl)nc1	MrgX1 PAM 9.4 | MrgX1 allo conf inactive | HEK293 Ca flux inactive | HEK293 Ca counter inactive | HEK293 Ca cntr2 inactive
COc1ccc(C(=O)C2CCN(CC(=O)Nc3ccc(OC)cc3OC)CC2)cc1	MrgX1 PAM 7.5 | MrgX1 allo conf inactive | HEK293 Ca flux inactive | HEK293 Ca counter inactive | HEK293 Ca cntr2 inactive
Cc1ccc(S(=O)(=O)c2nc(Nc3ccccc3N3CCOCC3)sc2Cl)cc1	none
CN(C)CCCNc1ncnc2scc(-c3ccccc3)c12	none
S=C(NC1CCCCC1)N(CCc1ccccc1)CCc1ccccc1	none
c1ccc(-c2nc3nc4ccccc4nc3n2CC2CCCO2)cc1 (configuration not stated)	MrgX1 PAM 7.02 | MrgX1 allo conf inactive | HEK293 Ca flux inactive | HEK293 Ca counter inactive | HEK293 Ca cntr2 inactive
